Hits are enriched below; roughly 1.3% of the tested compounds scored in any of these assays.
CSN deneddyl inh – inhibitors of CSN-mediated cullin deneddylation, primary screen, biochemical, fluorescence polarization, uHTS; inhibition, % at 12.5 µM; actives 0.38% (n = 360,000); COP9 signalosome complex subunit 5 (Homo sapiens), Q92905; AID 651999, 2013; Purified CSN, SCF-Nedd8-OG deneddylation;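 active = pattern-corrected inhibition above about 35%, with an unprinted fluorescence ratio check between 0.5 and 1.5, limit read from the data, passing the limit was not always enough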;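 also: 0% = enzyme with substrate and 100% = substrate without enzyme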
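test system = HEK293T-derived human Csn5 enzyme | amount = 0.24 nM Csn5 enzyme, final concentration | medium = Tris/NaCl/DTT buffer, pH 7.5 | schedule = 90 min reaction at room temperature | signal = FP | evaluation = inhibition of Csn5 cleavage, % | compound dosing = single dose of 12.5 µM compound with 0.25% DMSO | probe or stimulus = 10 nM SCFSkp2-Nedd8OG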
Rpn11 block – Rpn11 (PSMD14) deubiquitinase inhibitors, primary screen, biochemical, fluorescence polarization, uHTS; 26S proteasome non-ATPase regulatory subunit 14 (Homo sapiens), O00487; actives 0.59% (n = 360,000); inhibition, % at 20 µM; human 26S proteasome, Ub4-pepOG fluorescence polarization; 20S core pre-blocked with epoxomicin; AID 588493, 2011;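 active = inhibition at 20 µM, scaled to each plate's controls, above about 33%, limit read from the data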
Target sequence (O00487 whole entry, looked up): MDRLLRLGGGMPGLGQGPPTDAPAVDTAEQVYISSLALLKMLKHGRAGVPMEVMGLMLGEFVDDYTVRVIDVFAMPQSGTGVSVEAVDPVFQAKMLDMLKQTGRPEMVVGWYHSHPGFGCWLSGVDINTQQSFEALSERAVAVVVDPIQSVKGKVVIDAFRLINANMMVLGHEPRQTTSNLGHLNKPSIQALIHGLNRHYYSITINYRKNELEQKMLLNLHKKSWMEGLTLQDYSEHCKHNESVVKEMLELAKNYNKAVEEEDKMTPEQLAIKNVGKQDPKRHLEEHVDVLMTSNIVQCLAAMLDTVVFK
HNF4A DNA FP – change in binding of human HNF4A to DNA, primary screen, biochemical, fluorescence polarization, FITC-DNA | Hepatocyte nuclear factor 4-alpha (Homo sapiens), P41235 | 1 h | activity change, % at 10 µM | actives 0.3% (n = 360,000); in the data active = activity change above about 30%, passing the limit was not always enough
Target sequence (P41235 whole entry, looked up): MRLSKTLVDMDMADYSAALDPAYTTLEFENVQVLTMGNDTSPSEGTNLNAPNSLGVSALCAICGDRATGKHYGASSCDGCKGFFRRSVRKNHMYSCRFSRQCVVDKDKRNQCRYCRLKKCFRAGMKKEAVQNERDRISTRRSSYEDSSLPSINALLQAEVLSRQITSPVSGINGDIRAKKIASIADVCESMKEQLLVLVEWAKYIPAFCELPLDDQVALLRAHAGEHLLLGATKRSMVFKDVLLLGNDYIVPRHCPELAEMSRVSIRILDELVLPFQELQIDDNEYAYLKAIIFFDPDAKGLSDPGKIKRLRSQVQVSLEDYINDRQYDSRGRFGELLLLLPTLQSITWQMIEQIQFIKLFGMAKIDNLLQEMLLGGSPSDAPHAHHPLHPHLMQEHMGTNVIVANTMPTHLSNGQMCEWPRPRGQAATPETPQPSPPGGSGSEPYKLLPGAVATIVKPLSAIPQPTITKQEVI
TPT1 inh – Candida albicans TPT1 enzyme inhibitors, primary screen, biochemical, fluorescence polarization; tRNA 2'-phosphotransferase TPT1 (Candida albicans SC5314); recombinant caTPT1, FP RNA substrate dephosphorylation; inhibition, % at 5 µM; actives 0.81% (n = 300,000); AID 1962, 2009;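 active = inhibition above the mean of all tested compounds plus 3 SD, set per screening campaign, cut at about 24% in these data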;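 also: plate controls were DMSO alone for no effect and ferristatin control at 100 nM for full effect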
aDG glyco act – activators of alpha-DG glycosylation, primary screen, uHTS, Pro5-aDG cells, AlphaScreen; alpha-DG glycosylation AlphaScreen (IIH6); 0% Pro5, 100% B10-LARGE cell signal; activation, % at 10 µM; actives 0.22% (n = 360,000);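 active = activation of at least 8% versus controls, or a plate z-score of at least 8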;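 also: Pro5 are CHO cells carrying HIG-tagged alpha-DG that lacks glycosylation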
Xi reactivation – activators of inactive X chromosome reactivation, primary screen, imaging, XiGFP fibroblasts, GFP high-content imaging, set 2; XiGFP mouse fibroblasts, % GFP-positive cells imaging, 3 d; cells co-treated with 5-aza-dC sensitizer; scaled so ellipticine positive control = 100%; activation, % at 7.58 µM; actives 0.055% (n = 360,000);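 active = mean normalized replicate activation at least 10% and every replicate at or above 10%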;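 also: 0% = median of on-plate neutral control wells and 100% = ellipticine 6 µM median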
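System: 68-5-11 XiGFP fibroblast line | Buffer or medium: DMEM containing 5-aza-dC | Compound: Single point | Times: Compounds 3 days, fix/stain 15 min at room temperature | Benchmarks: Positive control ellipticine, 6 µM final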
* marks the source's active call; other numbers are inactive results; / = no result given; + = active, no number.

SMILES | CSN deneddyl inh | Rpn11 block | HNF4A DNA FP | TPT1 inh | aDG glyco act | Xi reactivation
C[C@H](CO)N1C[C@H](C)[C@H](CN(C)C(=O)Nc2ccc(F)cc2)OCCCC[C@H](C)Oc2ccc(NC(=O)c3ccncc3)cc2C1=O | / | / | / | / | / | 0.2
C#CCOCCOCCOCCNc1nc(N2CCN(C(=O)CCCCCCCCCCNC(=O)[C@H](CO)n3cc(CCCSC)nn3)CC2)nc(N2CCN(C(=O)CCCCCCCCCCNC(=O)[C@H](CCCN=C(N)N)n3cc(C[C@@H](C)CC)nn3)CC2)n1 | 130.6* | 108.1* | 278.6 | -2.6 | -0.6 | /
O=C(C[C@@H]1C=C[C@@H](NC(=O)Nc2ccc(C(F)(F)F)cc2)[C@H](CO)O1)NCCN1CCCC1 | / | / | / | / | / | 0.0
Cc1ccc(C(=O)CCC(=O)N(C)CC(=O)Nc2ccccc2Br)cc1 | -3.1 | -1.2 | -3.4 | -3.9 | 0.0 | 0.1
Cc1ccc(C2=NOC(C)(c3nnc(-c4ccc(Cl)cc4)o3)C2)cc1 (stereo unspecified) | 1.1 | -1.1 | 36.3* | 0.4 | -0.1 | -0.7
OCCNc1nc2ccccc2n1CC(O)c1ccccc1 (stereo unspecified) | -5.7 | -12.5 | 120.3* | 2.0 | 0.0 | -0.3
O=c1cc(/C=C/c2c(F)cccc2Cl)[nH]c2ccccc12 | -4.7 | 88.4* | -2.1 | -5.0 | 0.3 | 0.0
O=C(N/N=C\c1cc([N+](=O)[O-])ccc1N1CCCC1)c1ccccn1 | 3.3 | 1.2 | -0.8 | 0.5 | -0.4 | 0.4
O=C(/C=C/c1cc[n+](CC(=O)c2ccc3cccc4c3c2CC4)cc1)c1ccc2cccc3c2c1CC3 | 113.1* | 118.7* | 178.3 | 49.4* | 1.1 | /
O=C(COc1ccc2c(-c3ccccc3)cc(=O)oc2c1)Nc1cccnc1 | 49.0* | 21.8 | 10.6 | 1.4 | 1.2 | 0.4
Cc1cc(Cl)ccc1NC(=O)CSc1nnc(Cc2cccs2)n1Cc1ccco1 | -0.9 | 7.7 | 41.8* | 4.4 | 0.4 | /
O=C(/C=C/c1ccc([N+](=O)[O-])cc1)N1CCN(S(=O)(=O)c2ccccc2)CC1 | 47.1* | -2.9 | 2.9 | / | 0.3 | 0.2
O=C(O)c1cc(N/N=C/c2cccc3ccccc23)ccc1Cl | -3.0 | 1.0 | -1.3 | 4.2 | 0.2 | 0.1
COc1ccc(NC(=O)Nc2ccc3c(c2)C(=O)N([C@H](C)CO)C[C@@H](C)[C@H](CN(C)S(=O)(=O)c2ccc(F)cc2)OCCCC[C@@H](C)O3)cc1 | / | / | / | / | / | -0.1
COc1ccc(/C=C\c2onc(C)c2S(=O)(=O)N2CCC(C(=O)NCc3ccco3)CC2)cc1 | 2.6 | 1.9 | -6.3 | -0.2 | -0.1 | 11.0*
N#C/C(=C\c1ccc(-c2ccc(C(=O)O)cc2)o1)C(=O)NCC1CCCO1 (stereo unspecified) | 2.1 | 1.3 | -2.5 | 4.2 | -0.2 | /
CCN(CC)CCCN(C(=O)c1ccccc1C)c1nc(-c2ccc(OC)cc2)cs1 | -3.8 | -1.4 | -2.7 | -0.4 | 0.3 | 0.1
CCCCNC(=O)c1[nH]c(C)c(C(C)=O)c1C | -1.3 | -3.7 | 33.8* | -2.3 | -0.1 | 0.2
N#C/C(=C\c1cn(CCOc2ccccc2)c2ccccc12)C(=O)NCC1CCCO1 (stereo unspecified) | -5.7 | 0.3 | -3.3 | -2.2 | 2.3 | /
COc1ccccc1Nc1nc2nonc2nc1N1CCC(C)CC1 | 0.8 | 0.9 | 2.0 | -2.9 | -0.2 | 0.5
CCn1cc(CN2CCC(C(=O)Nc3cccc(-c4cccc(F)c4)c3)CC2)cn1 | 0.1 | 1.7 | 1.7 | -1.3 | 1.4 | -0.2
Cc1ccc2[nH]c3c(N4CCc5ccccc5C4)ncnc3c2c1 | 3.5 | 7.6 | 7.3 | 1.6 | 6.7* | /
CC(=O)Oc1ccc(S(=O)(=O)c2ccc(OC(C)=O)cc2)cc1 | -9.2 | -5.0 | -2.3 | -2.2 | 0.0 | 0.0
CC(=O)N(C)C[C@H]1Oc2cc(C#CC3CC3)ccc2S(=O)(=O)N([C@H](C)CO)C[C@H]1C | / | / | / | / | / | -0.2
COc1ccc(CN2CCNC(=O)C2CC(=O)N(C)Cc2nccs2)cc1OC (stereo unspecified) | -1.0 | -3.6 | -1.1 | -1.5 | 0.0 | 0.3
SMILES | CSN deneddyl inh | Rpn11 block | HNF4A DNA FP | TPT1 inh | aDG glyco act | Xi reactivation
CC(C)C1C(=O)CC(c2ccccc2)NC1c1ccccc1 (stereo unspecified) | 0.9 | 1.3 | 37.7* | -2.6 | 0.1 | 0.0
O=C1/C(=C/c2ccncc2)SC(=S)N1Nc1ccccc1 | 4.7 | 5.1 | -1.7 | -2.2 | 0.1 | -0.1
Cc1cccc(OCCCC(=O)O)c1C | -0.4 | 1.8 | 1.5 | -3.5 | -0.2 | /
O=C(Nc1ccc(F)cc1)N1CC(=O)N2[C@H](CO)[C@@H](c3ccc(C#Cc4ccccc4)cc3)[C@@H]2C1 | / | / | / | / | / | 0.2
CC(=O)c1cc(NC(=O)c2cccc(C(F)(F)F)c2)c(=O)oc1C | -5.6 | 2.8 | -0.6 | 0.5 | -0.6 | 0.2
CC1(c2nnc(-c3ccc(Cl)cc3)o2)CC(c2ccc(Cl)cc2)=NO1 (stereo unspecified) | -2.1 | 2.1 | -2.4 | 2.9 | 0.1 | 0.3
O=C1C=C(N2CCOCC2)c2ccccc2C1=O | 29.9 | 23.4 | 1.9 | -0.7 | 1.5 | 0.3
CCCCCCCC1CC(CSc2ncn[nH]2)OC1=O (stereo unspecified) | 53.9* | -4.7 | -0.3 | -13.3 | 1.1 | /
O=C(Nc1ccc(-c2cc3ccccc3oc2=O)c(Cl)c1)c1cccnc1 | 38.2* | 0.6 | 6.1 | 2.3 | 0.4 | /
COc1ccc(NC(=O)N(C)C[C@H]2Oc3ccc(NS(C)(=O)=O)cc3C(=O)N([C@@H](C)CO)C[C@@H]2C)cc1 | / | / | / | / | / | 0.7
O=c1[nH]c(=O)n([C@H]2C[C@H](O)[C@@H](CO)O2)cc1C(F)(F)F | 2.6 | 3.7 | 0.2 | -2.5 | -0.2 | 25.3*
O=C(NCC[C@H]1CC[C@H](NC(=O)C2CCC2)[C@H](CO)O1)Nc1ccc(Cl)cc1 | / | / | / | / | / | -0.5
COc1ccc(/C=C2/SC(=S)N(Cc3ccccc3)C2=O)cc1O | 0.0 | -5.3 | 4.4 | / | 0.0 | 0.8
O=C(c1ccccc1F)N1CC2(C1)[C@H](c1ccccc1)[C@@H](CO)N2CC1CC1 | / | / | / | / | / | 0.0
C[C@H](CO)N1C[C@H](C)[C@@H](CN(C)Cc2ccc(Oc3ccccc3)cc2)OCc2ccccc2-c2c(n(C)c3ccccc23)C1=O | / | / | / | / | / | 0.1
Cc1ccc(-c2nc3s/c(=C\c4ccco4)c(=O)n3n2)cc1 | 38.4* | 8.4 | -9.7 | 3.5 | 0.0 | /
O=C(O)C1Nc2c(C(=O)N3CCOCC3)cccc2C2C=CCC12 (stereo unspecified) | 35.3* | -10.9 | -30.7 | -13.8 | 0.0 | /
CO[C@H]1CN(C)C(=O)c2cc(NC(C)=O)ccc2OC[C@@H](C)N(C(=O)C2CCCCC2)C[C@H]1C | / | / | / | / | / | -0.1

Screening data from PubChem.
